AF4-AF9 inh = blocks AF4 peptide binding to human AF9. P42568. AlphaScreen, biotin-AF4 peptide binding to FLAG-AF9. inhibition, % at 10 µM. 350,000 tested, 0.47% active. AID 651704;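 active means every replicate reaching a set inhibition limit, whatever the replicate mean, cut at about 25% in these data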;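 further: 0% = plate neutral control median and 100% = total signal loss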
Target sequence (P42568 whole entry, looked up): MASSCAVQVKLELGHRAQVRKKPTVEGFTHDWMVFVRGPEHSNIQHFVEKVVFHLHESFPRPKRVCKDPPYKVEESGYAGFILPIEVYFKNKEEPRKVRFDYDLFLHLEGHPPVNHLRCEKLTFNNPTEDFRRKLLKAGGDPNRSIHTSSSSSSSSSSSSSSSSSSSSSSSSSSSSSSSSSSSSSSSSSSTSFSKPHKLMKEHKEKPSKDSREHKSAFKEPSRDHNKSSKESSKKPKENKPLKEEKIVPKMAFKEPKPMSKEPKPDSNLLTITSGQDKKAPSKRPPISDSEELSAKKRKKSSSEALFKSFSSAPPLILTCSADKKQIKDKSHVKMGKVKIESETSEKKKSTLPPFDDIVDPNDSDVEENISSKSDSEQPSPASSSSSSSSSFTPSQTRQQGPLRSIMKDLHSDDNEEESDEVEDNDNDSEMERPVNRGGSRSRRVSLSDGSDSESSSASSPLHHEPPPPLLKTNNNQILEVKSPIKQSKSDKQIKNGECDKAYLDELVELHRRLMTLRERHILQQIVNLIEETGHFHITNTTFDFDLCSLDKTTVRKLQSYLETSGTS
FN deposition inh = fibronectin deposition inhibition | AH1F fibroblasts, Alexa488-fibronectin deposition fluorescence, overnight | inhibition, % at 12.6 µM | 350,000 tested, 0.086% active | AID 743247;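 active means mean inhibition across replicates of 30% or more, regardless of how many single replicates reach that level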;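 further: positive control wells lacked labelled fibronectin entirely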
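Test system: AH1F fibroblast monolayer depositing Alexa488-labelled fibronectin into matrix. Input: 10000 cells per well. Technique: fluorescence, ex 485 nm, em 525 nm. Buffer or medium: DMEM plus 2% serum, read in PBS. Timing: 1 h cell adhesion before compound, then overnight fibronectin incubation. Compound: single dose, pinned. Read-out basis: inhibition from reduced deposited-fibronectin fluorescence.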
PAX8 inh HTS = inhibitors of PAX8 transcriptional activity in RMG-I cells | RMG-I TPO-luciferase reporter, SteadyGlo, 24 h | inhibition, % at 12.6 µM | 360,000 tested, 1.2% active;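 active means mean replicate inhibition at least 60% with every replicate also reaching 60%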;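 further: luciferase light reporting Pax8 driven TPO promoter activity; plate controls were median of neutral control wells for no effect and mitoxantrone controls for full effect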
Glyco luc inh = N-linked glycosylation inhibition. D54 ERlucT glycosylation luciferase reporter, 24 h; percent of 100 nM tunicamycin response. reporter increase, % at 12.5 µM. 360,000 tested, 0.23% active. AID 588692;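 active means mean luciferase reporter signal, scaled so untreated is 0 and the glycosylation-blocking control 100, at or above a set limit in every replicate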;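 further: luciferase carries N-glycosylation sites so blocking glycosylation raises the light; 0% = median of neutral control wells and 100% = median of 100 nM tunicamycin wells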
HIV Env fusion = blocks HIV Env-driven cell-cell fusion; inhibition, % at 12.3 µM; HeLa-JRFL Env/CEM21 cell fusion, luciferase; AID 651610; 360,000 tested, 1.1% active;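 active means mean replicate inhibition score of at least 50 and every replicate individually at or above 50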;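 further: 0% = plate neutral controls and 100% = maraviroc near 300 nM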
EWS-Fli block = inhibitors of EWS/Fli oncoprotein transcriptional activity | 350,000 tested, 0.67% active | inhibition, % at 12.6 µM | A673 NR0B1-luciferase reporter, viability-normalised;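 active means mean inhibition of at least 50% after viability correction, with every replicate also passing that limit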;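 further: firefly luciferase signal divided by Alamar Blue viability fluorescence both relative to DMSO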
The depositor's hits bear a star; ? = inconclusive; · = not tested or not shown; ! = a repeat was not active; [ ] = remark or other dose. Hits are enriched below; roughly 2.5% of the tested compounds scored in any of these assays.

SMILES	AF4-AF9 inh	FN deposition inh	PAX8 inh HTS	Glyco luc inh	HIV Env fusion	EWS-Fli block
c1cc(-c2ccc(C3[C@H]4CNC[C@@H]3N4CC3CCCC3)cc2)ccn1 (stereo partly drawn)	42*	0	·	·	·	-9
COc1ccc2c3c(n(C)c2c1)[C@H](CO)NCC31CCN(CC2CCCC2)CC1	14	·	-1	·	·	10
Cc1ccc(N=Nc2ccc(O)c3ncccc23)cc1C	7	15	6	-13	-341	-24
COc1ccc2nc(Nc3nc(CSc4nnnn4-c4ccccc4)cc(=O)[nH]3)nc(C)c2c1	·	2	·	7	-39	·
Cc1ccc(N(Cc2cc(=O)[nH]c3ccccc23)C(=O)CCl)c(C)c1	-1	-2	69*	-11	55*	67*
O=C1C(=Cc2ccccc2O)SC(=S)N1CCCN1CCOCC1	-2	-8	26	-1	85*	12
C[C@@H]1CN([C@H](C)CO)S(=O)(=O)c2ccc(C#Cc3ccncc3)cc2O[C@H]1CN(C)C(=O)Nc1ccc2c(c1)OCO2	0	6	91*	·	·	19
COc1ccc(CN(C)C[C@@H]2OCCCC[C@H](C)Oc3ccc(NC(=O)Cc4ccccc4)cc3C(=O)N([C@@H](C)CO)C[C@H]2C)cc1	·	·	4	·	4[16.7 µM]	5
C[C@@H]1CN([C@H](C)CO)C(=O)c2cc(NC(=O)NC3CCCCC3)ccc2O[C@@H](C)CCCCO[C@@H]1CN(C)S(=O)(=O)c1cccs1	-1	·	7	·	-65[16.7 µM]	15
CC(C)NC(=O)Nc1ccc2c(c1)CC(=O)N([C@@H](C)CO)C[C@H](C)[C@H](CN(C)C)O2	-2	4	-1	·	-7[16.7 µM]	·
CO[C@@H]1CN(C)C(=O)c2ccc(NC(=O)C3CC3)cc2OC[C@H](C)N(Cc2ccc(F)cc2)C[C@H]1C	3	1	44	·	·	16
CCOc1ccccc1CNc1ncnc2ccc(-c3c(C)noc3C)cc12	-7	7	2	10	70*	28
COc1ccc(C(=O)/C=C/c2ccc(O)cc2)cc1	-2	·	·	6	·	33
CCOC(=O)[C@H]1[C@H]2COc3ccc(OC)cc3[C@@H]2N2C(=O)c3cc(C)ccc3NC(=O)[C@@]12C	4	-4	5	2	-48	-1
COc1cc(C2c3cc4c(cc3CC3COC(=O)N32)OCO4)cc(OC)c1OC (stereo not drawn)	9	·	72*	3	-37	?
O=S(=O)(N[C@@H]1CC[C@@H](CCn2cc(-c3cccnc3)nn2)O[C@@H]1CO)c1ccc(F)cc1	-1	·	8	·	-11[16.7 µM]	3
Cn1cnc(CCNC(=O)C[C@H]2CC[C@@H]3[C@H](COC[C@@H](O)CN3C(=O)C3CCCC3)O2)c1	-2	-9	6	·	9[16.7 µM]	-4
CN(C)C(=O)c1ccc(-c2ccc3c(c2)[C@@H]2[C@@H](CCN2C(=O)c2ccc4c(c2)OCO4)[C@@H](CO)N3)cc1	·	-10	-4	·	·	9
O=C(c1cccc(F)c1)N1CC2(C1)[C@@H](c1ccccc1)[C@@H](CO)N2C(=O)C1CC1	-4	4	·	·	·	-2
C[C@H]1CCCCO[C@@H](CN(C)Cc2ccncc2)[C@@H](C)CN([C@@H](C)CO)C(=O)c2cc(NC(=O)Nc3ccccc3)ccc2O1	7	-8	9	·	58*[16.7 µM]	·
COc1ccc(C=CC(=O)c2c(OC)cc(OC)c(OC)c2O)cc1	-3	6	-4	29*	7	-6
CN1C(=O)/C(=C\C(=O)c2cccs2)c2ccccc21	11	-1	89*	16	-8	42
CCC(=O)N[C@@H]1CC[C@@H](CCn2cc(C3CC3)nn2)O[C@@H]1CO	-3	-3	-21	·	0[16.7 µM]	-2
CO[C@@H]1CN(C)C(=O)c2cc(NC(=O)C3CCOCC3)ccc2OC[C@@H](C)N(CC2CCCCC2)C[C@H]1C	·	8	-19	·	·	-9
Cc1cc(C(C)(C)C)cc(C)c1Cn1c2[n+](c3ccc(C(F)(F)F)cc31)CCCCC2	15	-5	90*	13	25	40
SMILES	AF4-AF9 inh	FN deposition inh	PAX8 inh HTS	Glyco luc inh	HIV Env fusion	EWS-Fli block
O=C(c1cccc(F)c1)N1CC2(C1)[C@H](c1ccccc1)[C@H](CO)N2C(=O)C1CCCC1	0	-9	·	·	·	-3
CCC(C)C(=O)OC1CCC=C2C=CC(C)C(CCC3CC(O)CC(=O)O3)C21 (stereo not drawn)	-1	-3	-31	41*	50	11
CN(C)CC/C=C1\c2cc(Cl)ccc2Sc2cc(F)c(F)cc21	31*	-6	9	-8	15	15
Cc1ccoc1C(=O)Nc1ccc2ccccc2c1	-5	5	4	-16	-236	51*
Nc1ccc(CC(N)c2csc(Nc3cc(Oc4ccccc4)ncn3)n2)cc1 (stereo not drawn)	25*	3	0	-8	-12	7
C[C@@H]1CN([C@H](C)CO)C(=O)Cc2cc(NC(=O)Nc3ccccc3)ccc2O[C@@H]1CN(C)Cc1ccc(-c2ccccc2)cc1	1	·	11	·	13[16.7 µM]	-6
CCn1c(-c2ccccc2)csc1=Nc1ccc(O)cc1	49*	-1	-158	-9	-47	-19
COC(=O)C(CC#Cc1ccc2c(c1)[C@]1(C(=O)N2)[C@H](C(=O)NC[C@H](O)c2ccccc2)[C@H]2C(=O)O[C@H](c3ccccc3)[C@H](c3ccccc3)N2[C@@H]1c1ccccc1OCCO)C(=O)OC	-4	·	101*	·	-18[16.7 µM]	71*
COc1ccccc1CN1C(=O)c2ccccc2[C@](Cc2ccccc2I)(C(=O)NCc2ccccc2)[C@@H]1c1ccc(CO)cc1	·	·	17	·	60*[16.7 µM]	4
C[C@H](CO)N1C[C@H](C)[C@@H](CN(C)C(=O)Nc2ccccc2)Oc2ccc(NS(=O)(=O)c3cccs3)cc2C1=O	0	·	-19	·	·	-8
Cc1ccc([N+](=O)[O-])cc1NC(=O)C(Sc1ccccc1)c1ccccc1 (stereo not drawn)	·	6	15	-5	67*	·
N#CCCN(C(=O)CN1CCN(S(=O)(=O)c2ccc(Cl)s2)CC1)c1ccc(F)cc1	-1	·	1	1	62*	2
N=c1ccn(CC(=O)c2ccc(-c3ccccc3)cc2)cc1	2	-1	83*	2	69*	31
COC(=O)[C@]12C[C@H](CC(=O)NCc3cccc(C(F)(F)F)c3)C(=O)N(Cc3ccc4c(c3)OCO4)C1=C[C@H](C(C)(C)C)O[C@@H]2C	0	-1	14	·	59*	2
COc1ccc(S(=O)(=O)Nc2cccc3c2O[C@@H](CN(C)Cc2ccccc2)[C@@H](C)CN([C@H](C)CO)C3=O)cc1	-1	·	1	·	-8[16.7 µM]	3
Cc1csc(NC(=O)c2cn3ccccc3n2)n1	-43	5	78*	-19	51	73*

Screening results deposited in PubChem BioAssay by Broad Institute.
